Assays:
Recombinant human IP6K1 [1] = target: T1, Recombinant human IP6K1 (Homo sapiens, UniProt Q92551); assay: IP6K1 activity assay in vitro, radiochemical assay; assay type: biochemical; conditions: TNP 1 μM
In short: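 Recombinant human IP6K1 (100 ng) was incubated 1 h in 20 mM Tris pH 7.4 with 5 mM MgCl2, 2 nmol IP6, [3H]IP6 (130 nCi), 1 mM ATP and 1 mM DTT, plus DMSO or 1 μM test compound. 5-IP7 was resolved by HPLC, with activity expressed relative to DMSO (100%). Run in triplicate.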

Recombinant human IP6K1 [2] = target: T1, Recombinant human IP6K1; assay: IP6K1 activity assay in vitro, SDS-PAGE assay; assay type: biochemical; conditions: TNP 1 μM
In short: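 Recombinant human IP6K1 (100 ng, purified from E. coli) was incubated in 20 mM Tris pH 7.4 with 5 mM MgCl2, 5 nmol IP6, 1 mM ATP and 1 mM DTT. DMSO or 1 μM test compound was added. IP6 conversion to 5-IP7 was resolved and read by SDS-PAGE.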

DIO WT mice = assay: Long-term TNP for reversal of DIO in WT mice; assay type: in vivo
In short: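 Inbred IP6K1-KO mice (seventh generation) and WT littermates, n = 4/group, received HFD for 8 weeks, then daily injections (10 mg/kg) with continued HFD for 10 weeks. GTT was done at week 5: 5 h fast, glucose 2 g/kg i.p., tail-vein glucometer readings including time 0. After 10 weeks, fat, lean and fluid masses were measured by LF-NMR, and mice were sacrificed after a 5 h fast.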

DIO mice = assay: Single dose of TNP in DIO mice; assay type: in vivo
In short: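 Chow-fed lean or DIO mice (n = 4/group) received one 20 mg/kg injection, were fasted 5 h, then given GTT (glucose 2 g/kg i.p., tail-vein glucometer from time 0). Mice were then sacrificed for tissues and cardiac-puncture serum. Insulin was measured by ultra-sensitive ELISA and TAG by a metabolic core. Akt S473 was immunoblotted (T308 also in IWAT), with densitometry n = 3.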

CYP1A2 = target: T2, CYP1A2 (Homo sapiens, UniProt P05177); assay: CYP450 inhibition in human hepatic microsomes, CYP1A2; assay type: in vitro ADME; conditions: liver microsomes
T2 sequence (P05177 1-516): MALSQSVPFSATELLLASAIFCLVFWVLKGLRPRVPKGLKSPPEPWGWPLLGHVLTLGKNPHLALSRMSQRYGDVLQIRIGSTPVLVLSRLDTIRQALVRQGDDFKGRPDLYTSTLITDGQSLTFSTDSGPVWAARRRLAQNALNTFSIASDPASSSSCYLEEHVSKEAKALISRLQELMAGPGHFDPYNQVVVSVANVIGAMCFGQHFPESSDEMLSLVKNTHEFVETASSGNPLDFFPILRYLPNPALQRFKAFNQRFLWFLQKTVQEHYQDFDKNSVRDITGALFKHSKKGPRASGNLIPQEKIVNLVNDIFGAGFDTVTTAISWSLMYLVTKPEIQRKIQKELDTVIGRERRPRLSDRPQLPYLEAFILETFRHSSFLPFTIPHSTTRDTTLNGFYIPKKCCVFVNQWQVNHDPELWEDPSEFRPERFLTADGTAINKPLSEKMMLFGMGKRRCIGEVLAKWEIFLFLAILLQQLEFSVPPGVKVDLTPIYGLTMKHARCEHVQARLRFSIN

IP6Ks = conditions: cited from earlier work
PP-IP5K = conditions: cited from earlier work
71 unrelated kinases = conditions: cited from earlier work
IP3-3K = conditions: PC12 cells, enhances neurite outgrowth; cited from earlier work
[3] = 10 mg/kg BW daily, 10 weeks, WT
[4] = 10 mg/kg BW daily, 10 weeks, WT, vs vehicle
[5] = after 5 weeks of TNP treatment, WT

T1 sequence (Q92551 whole entry): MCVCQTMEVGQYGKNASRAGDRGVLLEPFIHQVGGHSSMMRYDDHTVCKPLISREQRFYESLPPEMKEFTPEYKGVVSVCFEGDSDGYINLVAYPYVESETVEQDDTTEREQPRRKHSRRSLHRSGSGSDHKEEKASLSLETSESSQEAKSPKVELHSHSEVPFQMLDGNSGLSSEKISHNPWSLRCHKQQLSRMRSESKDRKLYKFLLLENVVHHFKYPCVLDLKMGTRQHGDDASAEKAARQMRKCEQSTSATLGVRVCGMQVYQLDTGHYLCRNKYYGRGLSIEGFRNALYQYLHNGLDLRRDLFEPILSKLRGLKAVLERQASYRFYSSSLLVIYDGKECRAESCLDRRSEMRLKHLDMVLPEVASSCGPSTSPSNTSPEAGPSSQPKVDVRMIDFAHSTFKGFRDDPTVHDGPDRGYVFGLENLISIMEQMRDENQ

## O=[N+]([O-])c1ccc(CNc2nc(NCc3cccc(C(F)(F)F)c3)nc3[nH]cnc23)cc1 [TNP, N6-(4-nitrobenzyl)-N2-(3-(trifluoromethyl)benzyl)-9H-purine-2,6-diamine]
Recombinant human IP6K1 [1]
  IP6K1 catalytic activity: blocks the catalytic activity of IP6K1
Recombinant human IP6K1 [2]
  IP6K1 activity: inhibits IP6K1 activity
DIO WT mice; 10 mg/kg BW daily, 10 weeks, DIO mice
  Testis morphology: unaltered
DIO WT mice; 10 mg/kg BW daily, 10 weeks, HFD-fed WT
  Serum insulin level: reduces serum insulin level
DIO WT mice; [3]
  Serum cholesterol level: reduces serum cholesterol level
  UCP1 expression: enhances UCP1 expression
DIO WT mice; [4]
  Liver weight: substantially less
  Total fat mass (QNMR): significantly less
DIO WT mice; 10 mg/kg BW daily, 10 weeks, vs vehicle
  Histological morphology and weight of heart and kidney: similar
DIO WT mice; 10 mg/kg BW daily, after 10-week of treatment, WT
  Reduction in body weight vs vehicle: ~10 g
DIO WT mice; 10 mg/kg BW daily, after 10 weeks of injection, DIO WT
  Body weight: 36.9 g
DIO WT mice; [5]
  Fasting blood glucose: reduces fasting blood glucose
  Glucose disposal (GTT): enhances glucose disposal
DIO WT mice; long-term TNP treatment, WT and IP6K1-KO mice, stereological analysis
  CA1 neuronal density: did not significantly alter
DIO mice; single dose 20 mg/kg BW
  Blood glucose level: significantly reduces
  Glucose tolerance (GTT): significantly improves
  HFD induced increase in serum insulin: slightly reduces
  Serum TAG level: does not influence
  Serum cholesterol, HDL, and LDL levels: slightly reduces
DIO mice; single injection 20 mg/kg BW, phospho S473/total Akt, ImageJ
  Increase in Akt S473 phosphorylation in IWAT, soleus muscle and liver: 2–3 fold
CYP1A2
  inhibition at 10 μM: 86%
IP6Ks
  Potency on IP6Ks over IP3-3K: 70 fold
PP-IP5K
  Effect on the 1-IP7 generating enzyme PP-IP5K: does not influence
71 unrelated kinases
  Effect on 71 unrelated kinases: does not influence
IP3-3K
  Concentrations at which TNP inhibits IP3-3K: 20 to 40 µM

From PMC5034689 (Molecular Metabolism, 2016)
